Results: ChEMBL document CHEMBL3526129, “Species differences in tissue distribution and enzyme activities of arylacetamide deacetylase in human, rat, and mouse” (Drug Metab Dispos, 2012)

Key:
Format in all cases: ADME
[1] = substrate: CCOc1ccc(NC(C)=O)cc1; assay: (§1) Activity of AADAC in human jejunum microsome
Procedure, shortened: (§2)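 Hydrolase activity of tissue microsomes in 0.2 ml mixtures of 100 mM potassium phosphate (pH 7.4). Microsomal protein: 0.4 mg/ml for flutamide (0.025–0.75 mM) and phenacetin (0.05–4 mM); 0.5 mg/ml for rifampicin (0.005–1 mM). Products measured were FLU-1, p-phenetidine and 25-deacetylrifampicin, within linear ranges. Three independent experiments.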

[2] = substrate: CO[C@H]1/C=C/O[C@@]2(C)Oc3c(C)c(O)c4c(O)c(c(/C=N/N5CCN(C)CC5)c(O)c4c3C2=O)NC(=O)/C(C)=C\C=C\[C@H](C)[C@H](O)[C@@H](C)[C@@H](O)[C@@H](C)[C@H](OC(C)=O)[C@@H]1C; assay: as §1; procedure, shortened: as §2
[3] = substrate: CCOc1ccc(NC(C)=O)cc1; assay: (§3) Activity of AADAC in human liver microsome; procedure, shortened: as §2
[4] = substrate: CO[C@H]1/C=C/O[C@@]2(C)Oc3c(C)c(O)c4c(O)c(c(/C=N/N5CCN(C)CC5)c(O)c4c3C2=O)NC(=O)/C(C)=C\C=C\[C@H](C)[C@H](O)[C@@H](C)[C@@H](O)[C@@H](C)[C@H](OC(C)=O)[C@@H]1C; assay: as §3; procedure, shortened: as §2
[5] = substrate: CCOc1ccc(NC(C)=O)cc1; assay: Activity of AADAC in human lung microsome; procedure, shortened: as §2
[6] = substrate: CCOc1ccc(NC(C)=O)cc1; assay: Activity of AADAC in human kidney microsome; procedure, shortened: as §2
[7] = substrate: CCOc1ccc(NC(C)=O)cc1; assay: (§4) Activity of human recombinant AADAC
Procedure, shortened: (§5)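 Sf21 insect cells were infected with baculovirus carrying intact human, rat or mouse AADAC, harvested after 7 days, and homogenized by freeze-thaw. Homogenate was incubated in 100 mM potassium phosphate (pH 7.4). Flutamide (0.025–0.75 mM) used 0.4 mg/ml; phenacetin (0.05–4 mM) used 0.4 mg/ml for human and 0.2 mg/ml for rat or mouse; rifampicin (0.005–1 mM) used 0.5 mg/ml. Activity was normalized to immunoblot-derived AADAC expression units. Triplicate determinations.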

[8] = substrate: CO[C@H]1/C=C/O[C@@]2(C)Oc3c(C)c(O)c4c(O)c(c(/C=N/N5CCN(C)CC5)c(O)c4c3C2=O)NC(=O)/C(C)=C\C=C\[C@H](C)[C@H](O)[C@@H](C)[C@@H](O)[C@@H](C)[C@H](OC(C)=O)[C@@H]1C; assay: as §4; procedure, shortened: as §5
[9] = substrate: CCOc1ccc(NC(C)=O)cc1; assay: Activity of AADAC in mouse lung microsome; procedure, shortened: as §2
[10] = substrate: CCOc1ccc(NC(C)=O)cc1; assay: Activity of AADAC in mouse liver microsome; procedure, shortened: as §2
[11] = substrate: CCOc1ccc(NC(C)=O)cc1; assay: Activity of mouse recombinant AADAC; procedure, shortened: as §5
[12] = substrate: CCOc1ccc(NC(C)=O)cc1; assay: Activity of AADAC in mouse jejunum microsome; procedure, shortened: as §2
[13] = substrate: CCOc1ccc(NC(C)=O)cc1; assay: Activity of AADAC in mouse kidney microsome; procedure, shortened: as §2
[14] = substrate: CCOc1ccc(NC(C)=O)cc1; assay: Activity of rat recombinant AADAC; procedure, shortened: as §5
[15] = substrate: CCOc1ccc(NC(C)=O)cc1; assay: Activity of AADAC in rat kidney microsome; procedure, shortened: as §2
[16] = substrate: CCOc1ccc(NC(C)=O)cc1; assay: Activity of AADAC in rat liver microsome; procedure, shortened: as §2
[17] = substrate: CCOc1ccc(NC(C)=O)cc1; assay: Activity of AADAC in rat jejunum microsome; procedure, shortened: as §2
[18] = substrate: CCOc1ccc(NC(C)=O)cc1; assay: Activity of AADAC in rat lung microsome; procedure, shortened: as §2

B1: Arylacetamide deacetylase (Homo sapiens) (protein)
chain: MGRKSLYLLIVGILIAYYIYTPLPDNVEEPWRMMWINAHLKTIQNLATFVELLGLHHFMDSFKVVGSFDEVPPTSDENVTVTETKFNNILVRVYVPKRKSEALRRGLFYIHGGGWCVGSAALSGYDLLSRWTADRLDAVVVSTNYRLAPKYHFPIQFEDVYNALRWFLRKKVLAKYGVNPERIGISGDSAGGNLAAAVTQQLLDDPDVKIKLKIQSLIYPALQPLDVDLPSYQENSNFLFLSKSLMVRFWSEYFTTDRSLEKAMLSRQHVPVESSHLFKFVNWSSLLPERFIKGHVYNNPNYGSSELAKKYPGFLDVRAAPLLADDNKLRGLPLTYVITCQYDLLRDDGLMYVTRLRNTGVQVTHNHVEDGFHGAFSFLGLKISHRLINQYIEWLKENL
[1]
  Km: 2.5 mM
  Vmax: 0.01 µmol/min/mg
[2]
  Km: 0.3 mM
  Vmax: 0.000212 µmol/min/mg
[3]
  Km: 3.3 mM
  Vmax: 0.0036 µmol/min/mg
[4]
  Km: 0.4 mM
  Vmax: 0.000273 µmol/min/mg
[5]
  Km: 7.4 mM
  Vmax: 0.0008 µmol/min/mg
[6]
  Km: 2.3 mM
  Vmax: 0.0004 µmol/min/mg
[7]
  Km: 1.8 mM
[8]
  Km: 0.2 mM

B2: Arylacetamide deacetylase (Mus musculus) (protein)
chain: MGKTISLLISVVLVAYYLYIPLPDAIEEPWKVVWETAFVKIGTDLASFGELLGISHFMETIQLLMSFQEVPPTSDEHVTVMETAFDSVPVRIYIPKRKSMALRRGLFYIHGGGWCLGSAAHFSYDTLSRWTAHKLDAVVVSTDYGLAPKHHFPRQFEDVYRSLRWFLQEDVLEKYGVDPRRVGVSGDSAGGNLAAAVTQQLIQDPDVKIKLKVQALIYPALQALDTNVPSQQEGSHFPVLTRSLMVRFWSEYFTTDRGLEKAMLLNQHVPMESSHLLQFVNWSSLLPERYKKSPVYKNPTPGSSELAQKYPGFIDVKACPLLANDNILHHLPKTYIITCQYDVLRDDGLMYVKRLQNVGVHVTHHHVEDGFHGTFSFPGLKLSERMKNQYLSWLIKNL
[9]
  Km: 2.9 mM
  Vmax: 0.0001 µmol/min/mg
[10]
  Km: 9.8 mM
  Vmax: 0.0171 µmol/min/mg
[11]
  Km: 1.6 mM
[12]
  Km: 11.2 mM
  Vmax: 0.0014 µmol/min/mg
[13]
  Km: 7.1 mM
  Vmax: 0.0029 µmol/min/mg

B3: Arylacetamide deacetylase (Rattus norvegicus) (protein)
chain: MGRTIFLLISVVLVAYYIYIPLPDDIEEPWKIILGNTLLKLGGDLASFGELLGLNHFMDTVQLFMRFQVVPPTSDENVTVMETDFNSVPVRIYIPKRKSTTLRRGLFFIHGGGWCLGSAAYFMYDTLSRRTAHRLDAVVVSTDYGLAPKYHFPKQFEDVYHSLRWFLQEDILEKYGVDPRRVGVSGDSAGGNLTAAVTQQILQDPDVKIKLKVQALIYPALQALDMNVPSQQENSQYPLLTRSLLIRFWSEYFTTDRDLEKAMLLNQHVPVEFSHLLQFVNWSSLLPQRYKKGYFYKTPTPGSLELAQKYPGFTDVKACPLLANDSILHHLPMTYIITCQYDVLRDDGLMYVKRLQNTGVHVTHHHIEDGFHGALTLPGLKITYRMQNQYLNWLHKNL
[14]
  Km: 5.8 mM
[15]
  Km: 9.3 mM
  Vmax: 0.0006 µmol/min/mg
[16]
  Km: 29.8 mM
  Vmax: 0.0059 µmol/min/mg
[17]
  Km: 4.6 mM
  Vmax: 0.0003 µmol/min/mg
[18]
  Km: 5.3 mM
  Vmax: 0.0001 µmol/min/mg
